High-throughput results deposited in PubChem BioAssay by several laboratories.
Hits are enriched below; roughly 7.2% of the tested compounds scored in any of these assays.
tolC growth inh – growth inhibitors of E. coli tolC mutant, primary screen, strain BW25113 ΔtolC::kan, 384-well; OD615; 2.2% of 65,000 active; growth inhibition, % at 10 µM (by protocol);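 active = growth inhibition at or above a cutoff equal to the mean over every tested compound plus 3 SD, cut at about 60% in these data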;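 note: growth measured after 20 h incubation at 37 °C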
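System: E. coli ΔtolC::kan strain BW25113; Buffer or medium: LB broth supplemented with 50 µg/mL kanamycin; Compound: 10 µM final, single dose; Incubation: bacterial growth with compound for 20 h at 37 °C; Signal: A615 absorbance measurement; Evaluation: growth inhibition in percent.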
PLAP activator – PLAP enzyme activators, biochemical, luminescence, HTS | Alkaline phosphatase, placental type (Homo sapiens), P05187 | purified PLAP enzyme, luminescent substrate read-out; stronger effect = higher value | activation fold at 20 µM | 1.2% of 96,000 active; in the data active = activation fold above about 2
Target sequence (P05187 whole entry, looked up): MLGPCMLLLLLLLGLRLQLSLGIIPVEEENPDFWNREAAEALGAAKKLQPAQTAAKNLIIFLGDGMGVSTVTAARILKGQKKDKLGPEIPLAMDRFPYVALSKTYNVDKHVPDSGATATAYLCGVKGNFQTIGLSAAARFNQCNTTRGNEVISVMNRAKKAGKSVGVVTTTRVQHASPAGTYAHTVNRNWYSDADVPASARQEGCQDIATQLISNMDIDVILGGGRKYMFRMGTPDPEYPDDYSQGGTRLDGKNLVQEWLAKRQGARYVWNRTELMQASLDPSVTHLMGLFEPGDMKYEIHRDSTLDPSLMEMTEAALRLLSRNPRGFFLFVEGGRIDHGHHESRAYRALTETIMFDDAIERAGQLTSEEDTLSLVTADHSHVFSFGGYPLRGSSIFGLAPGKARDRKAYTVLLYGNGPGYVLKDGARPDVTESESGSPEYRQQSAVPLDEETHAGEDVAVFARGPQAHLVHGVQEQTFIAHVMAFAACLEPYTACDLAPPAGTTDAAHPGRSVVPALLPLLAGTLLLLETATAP
E coli WT exp – growth inhibitors of wild-type E. coli, primary screen, strain BW25113, expanded library, OD600 | 0.15% of 98,000 active | OD600 absorbance | growth inhibition, % at 100 µM;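 active = growth inhibition above about 50% at one test dose, limit read from the data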;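 note: growth measured after 20 h incubation at 37 °C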
PostGolgi ctrl – growth inhibition of yeast control strain, primary screen, counter-screen for post-Golgi transport modulator project | efflux-deficient yeast background strain, growth absorbance A615, 16 h | inhibition, % at 10 µM | 5% of 98,000 active
PostGolgi yeast – phenotypic screen on post-Golgi transport, primary screen; inhibition, % at 10 µM; 0.9% of 98,000 active; post-Golgi transport phenotypic cell assay;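 note: yeast cells grown in 1536-well plates; yeast grown about 18 h at 30C before absorbance read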
Hits are given with their value; - = inactive; . = no result given. Cut-off read from the data, not from the text of the source, unless noted: active = inhibition above about 30%; inactive = the rest.

SMILES	tolC growth inh	PLAP activator	E coli WT exp	PostGolgi ctrl	PostGolgi yeast
CCCc1cc(C(N)=O)c(NC(=O)c2cc(C)on2)s1	-	-	-	49.1	-
CSCCC(NC(=O)c1ccccc1)C(=O)OCC(=O)Nc1ccc(C)c(Cl)c1 (stereo not drawn)	.	-	-	31	-
O=C(CN1C(=O)c2ccccc2S1(=O)=O)N1CCc2ccccc2C1	-	-	-	-	-
Cc1nnc(SCCn2c(N3CCN(c4ccccc4)CC3)nc3c2c(=O)n(C)c(=O)n3C)s1	-	.	.	.	.
CCn1c2ccccc2c2cc(/C=N/n3cnnc3)ccc21	-	-	-	41.9	-
COc1ccc(-c2noc(-c3ccccc3C(=O)N3CCOCC3)n2)cc1	.	-	-	-	-
CCCOC(=O)NC(CC)COC(=O)Nc1cccc(C)c1C (stereo not drawn)	-	-	-	-	-
COc1ccc(C2/C(=C(\O)c3ccc4c(c3)OCCO4)C(=O)C(=O)N2CCCN(C)C)c(OC)c1 (stereo not drawn)	-	-	.	.	.
NC1=NS(=O)(=O)NC1c1cccc(Cl)c1 (stereo not drawn)	.	-	-	-	-
O=C(CSc1nnc(-c2ccccn2)n1Cc1ccco1)c1ccc(Cl)cc1	-	-	-	-	-
CCn1c(O)c(C=NCc2cccs2)c(=O)n(CC)c1=S	.	-	-	57	-
CCCc1nccn1S(=O)(=O)c1cc(OC)ccc1OC	.	-	-	-	-
COc1ccc(CNC2CC(=O)N(C)C2=O)cc1 (stereo not drawn)	-	-	-	35.0	-
O=C(COc1c(Br)cc(Br)c2cccnc12)N1CCc2ccccc2C1	.	-	-	67	-
Nc1c(C(=O)Nc2ccc(Br)cc2)sc2nc(-c3ccco3)ccc12	.	-	-	-	-
CC1(C)Cc2c(cnn2-c2ccccc2)C(=O)/C1=N\NC(=O)c1ccccc1O	.	-	-	-	-
CC(=O)Nc1ccc2c(c1)OCCO2	.	-	-	-	-
CCOc1cc(N2CCOCC2)c(OCC)cc1NC(=O)CN1CCc2ccccc2C1	-	-	-	39.0	-
CC(=C/c1ccccc1)/C=N/n1c(-c2ccco2)n[nH]c1=S	.	-	-	33.4	-
CCOCCCNS(=O)(=O)c1ccc(NC(=O)N2c3ccccc3Sc3ccccc32)cc1	.	-	-	-	-
c1ccc(N2CCN(c3nc(NCc4ccco4)c4ccccc4n3)CC2)cc1	-	-	-	-	-
Cc1cc(C)n(C(=O)c2ccc(S(=O)(=O)NCC3CCCO3)cc2)n1 (stereo not drawn)	-	-	-	-	-
O=C(CN(c1ccc(F)cc1)S(=O)(=O)c1ccc2c(c1)OCCO2)NCC1CCCO1 (stereo not drawn)	-	-	-	33	-
CCOC(=O)c1[nH]c(C)c(C(=O)Nc2cc(OC)ccc2OC)c1C	-	-	-	-	-
O=C(CSc1oc(-c2ccco2)nc1S(=O)(=O)c1ccc(Cl)cc1)NCC1CCCO1 (stereo not drawn)	-	-	-	-	36.6
SMILES	tolC growth inh	PLAP activator	E coli WT exp	PostGolgi ctrl	PostGolgi yeast
CCCc1nc(NCc2ccccn2)c2nnn(Cc3ccccc3F)c2n1	.	-	-	100	-
Clc1ccc(Cn2cc(/C=N/n3cnnc3)c3ccccc32)c(Cl)c1	.	-	-	31.6	-
Clc1ccc(Cn2ncc3c(NCc4ccccc4)ncnc32)cc1	.	-	-	41	-
CCNC(=S)N/N=C1\C(=O)c2cccc3cccc1c23	.	-	-	-	-
O=C(Nc1ccc(S(=O)(=O)N2CCc3ccccc32)cc1)c1ccco1	-	-	-	44	-
CC(C)OC(=O)c1cccnc1SCc1cc(=O)n2ccccc2n1	-	-	-	-	30
Cc1nn(C)cc1/C=C/C(=O)c1ccccc1	.	-	-	-	-
CCOC(=O)Cn1nc(-c2ccc(F)cc2)oc1=O	.	-	-	-	-
COc1cc(CNCc2ccccn2)ccc1OCc1ccc(Cl)cc1Cl	.	.	-	49	-
O=[N+]([O-])c1cccnc1N1CCC(c2cc(-c3ccc(Cl)cc3Cl)n[nH]2)CC1	.	-	-	59	-
CN(C)c1cccc2c(S(=O)(=O)Nc3ccccn3)cccc12	-	-	-	36	-
CCOC(=O)c1c(C)sc2c1N(C(=O)CN1CCOCC1)c1cc(Cl)ccc1S2	.	-	-	54	-
Cc1nn(Cc2ccccc2)c(=O)n1N(C)c1ncc(C(F)(F)F)cc1Cl	.	-	-	-	-
Cc1ccc(-n2ncc3c(NCc4ccccn4)ncnc32)c(C)c1	-	2	-	-	-
